Laboratory results from ChEMBL document CHEMBL3734675, “Synthesis, antimycobacterial and antibacterial activity of fluoroquinolone derivatives containing an 3-alkoxyimino-4-(cyclopropylanimo)methylpyrrolidine moiety” (2015).
≈ marks a conversion by molar mass, not a printed value.

Key:
Type in all cases: functional
Pseudomonas aeruginosa [1] = assay: Antibacterial activity against Pseudomonas aeruginosa 14-15 after 18 to 24 hrs by two-fold serial dilution method
Procedure, shortened: (§1)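 Twofold serial dilution in agar media against Gram-positive and Gram-negative strains. Plates incubated at 35 °C for 18–24 h. MIC read as the lowest compound concentration giving complete inhibition of bacterial growth.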

Klebsiella pneumoniae [2] = assay: Antibacterial activity against Klebsiella pneumoniae 14-4 after 18 to 24 hrs by two-fold serial dilution method; procedure, shortened: as §1
Staphylococcus aureus [3] = assay: Antibacterial activity against methicillin-resistant Staphylococcus aureus 14-4 after 18 to 24 hrs by two-fold serial dilution method
Procedure, shortened: (§2)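 Agar media, standard twofold serial dilution. MIC is the lowest concentration giving complete inhibition of bacterial growth after incubation at 35 °C for 18–24 h. Ciprofloxacin and levofloxacin were run as comparators.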

Klebsiella pneumoniae [4] = assay: Antibacterial activity against extended-spectrum beta-lactamase producing Klebsiella pneumoniae 14-18 after 18 to 24 hrs by two-fold serial dilution method; procedure, shortened: as §1
Staphylococcus aureus [5] = assay: Antibacterial activity against methicillin-sensitive Staphylococcus aureus 14-4 after 18 to 24 hrs by two-fold serial dilution method; procedure, shortened: as §1
Klebsiella pneumoniae [6] = assay: Antibacterial activity against Klebsiella pneumoniae 14-1 after 18 to 24 hrs by two-fold serial dilution method; procedure, shortened: as §1
Enterococcus faecium [7] = assay: Antibacterial activity against Enterococcus faecium 14-2 after 18 to 24 hrs by two-fold serial dilution method; procedure, shortened: as §1
Escherichia coli [8] = assay: Antibacterial activity against Escherichia coli ATCC 25922 after 18 to 24 hrs by two-fold serial dilution method; procedure, shortened: as §1
Pseudomonas aeruginosa [9] = assay: Antibacterial activity against Pseudomonas aeruginosa 14-16 after 18 to 24 hrs by two-fold serial dilution method; procedure, shortened: as §1
[10] = system: Staphylococcus epidermidis; assay: Antibacterial activity against methicillin-sensitive Staphylococcus epidermidis 14-2 after 18 to 24 hrs by two-fold serial dilution method; procedure, shortened: as §1
[11] = system: Staphylococcus epidermidis; assay: Antibacterial activity against methicillin-resistant Staphylococcus epidermidis 14-21 after 18 to 24 hrs by two-fold serial dilution method; procedure, shortened: as §2
[12] = system: Staphylococcus epidermidis; assay: Antibacterial activity against methicillin-resistant Staphylococcus epidermidis 14-39 after 18 to 24 hrs by two-fold serial dilution method; procedure, shortened: as §2
[13] = system: Staphylococcus epidermidis; assay: Antibacterial activity against methicillin-resistant Staphylococcus epidermidis 14-22 after 18 to 24 hrs by two-fold serial dilution method; procedure, shortened: as §2
Enterococcus faecalis [14] = assay: Antibacterial activity against Enterococcus faecalis 14-1 after 18 to 24 hrs by two-fold serial dilution method; procedure, shortened: as §1
Klebsiella pneumoniae [15] = assay: Antibacterial activity against extended-spectrum beta-lactamase producing Klebsiella pneumoniae 14-17 after 18 to 24 hrs by two-fold serial dilution method; procedure, shortened: as §1
Enterococcus faecium [16] = assay: Antibacterial activity against Enterococcus faecium 14-5 after 18 to 24 hrs by two-fold serial dilution method; procedure, shortened: as §1
Enterococcus faecalis [17] = assay: Antibacterial activity against Enterococcus faecalis 14-2 after 18 to 24 hrs by two-fold serial dilution method; procedure, shortened: as §1
Staphylococcus aureus [18] = assay: Antibacterial activity against Staphylococcus aureus CMCC 26003 after 18 to 24 hrs by two-fold serial dilution method; procedure, shortened: as §1
Pseudomonas aeruginosa [19] = assay: Antibacterial activity against Pseudomonas aeruginosa 14-14 after 18 to 24 hrs by two-fold serial dilution method; procedure, shortened: as §1
Klebsiella pneumoniae [20] = assay: Antibacterial activity against Klebsiella pneumoniae 14-2 after 18 to 24 hrs by two-fold serial dilution method; procedure, shortened: as §1
Enterococcus faecium [21] = assay: Antibacterial activity against Enterococcus faecium 14-6 after 18 to 24 hrs by two-fold serial dilution method; procedure, shortened: as §1
[22] = system: Staphylococcus epidermidis; assay: Antibacterial activity against methicillin-resistant Staphylococcus epidermidis 14-37 after 18 to 24 hrs by two-fold serial dilution method; procedure, shortened: as §2
Staphylococcus aureus [23] = assay: Antibacterial activity against methicillin-sensitive Staphylococcus aureus 14-1 after 18 to 24 hrs by two-fold serial dilution method; procedure, shortened: as §1
Streptococcus pneumoniae = assay: Antibacterial activity against methicillin-resistant Streptococcus pneumoniae ATCC 19615 after 18 to 24 hrs by two-fold serial dilution method; procedure, shortened: as §2
Klebsiella pneumoniae [24] = assay: Antibacterial activity against extended-spectrum beta-lactamase producing Klebsiella pneumoniae 14-19 after 18 to 24 hrs by two-fold serial dilution method; procedure, shortened: as §1
Klebsiella pneumoniae [25] = assay: Antibacterial activity against Klebsiella pneumoniae 14-3 after 18 to 24 hrs by two-fold serial dilution method; procedure, shortened: as §1
Pseudomonas aeruginosa [26] = assay: Antibacterial activity against Pseudomonas aeruginosa 14-9 after 18 to 24 hrs by two-fold serial dilution method; procedure, shortened: as §1
Staphylococcus aureus [27] = assay: Antibacterial activity against methicillin-sensitive Staphylococcus aureus 14-3 after 18 to 24 hrs by two-fold serial dilution method; procedure, shortened: as §1
Escherichia coli [28] = assay: Antibacterial activity against extended-spectrum beta-lactamase producing Escherichia coli 14-1 after 18 to 24 hrs by two-fold serial dilution method; procedure, shortened: as §1
Staphylococcus aureus [29] = assay: Antibacterial activity against methicillin-resistant Staphylococcus aureus 14-5 after 18 to 24 hrs by two-fold serial dilution method; procedure, shortened: as §2
Escherichia coli [30] = assay: Antibacterial activity against Escherichia coli 14-1 after 18 to 24 hrs by two-fold serial dilution method; procedure, shortened: as §1
Escherichia coli [31] = assay: Antibacterial activity against Escherichia coli 14-2 after 18 to 24 hrs by two-fold serial dilution method; procedure, shortened: as §1
Escherichia coli [32] = assay: Antibacterial activity against extended-spectrum beta-lactamase producing Escherichia coli 14-2 after 18 to 24 hrs by two-fold serial dilution method; procedure, shortened: as §1

O=C(O)c1cn(C2CC2)c2cc(N3CCNCC3)c(F)cc2c1=O [CIPROFLOXACIN]
MIC (Pseudomonas aeruginosa [1]): 1 µg/mL (≈ 3.02 µM)
MIC (Klebsiella pneumoniae [2]): 32 µg/mL (≈ 96.6 µM)
MIC (Staphylococcus aureus [3]): > 128 µg/mL
MIC (Klebsiella pneumoniae [4]): 0.5 µg/mL (≈ 1.51 µM)
MIC (Staphylococcus aureus [5]): 0.5 µg/mL (≈ 1.51 µM)
MIC (Klebsiella pneumoniae [6]): 32 µg/mL (≈ 96.6 µM)
MIC (Enterococcus faecium [7]): 32 µg/mL (≈ 96.6 µM)
MIC (Escherichia coli [8]): < 0.008 µg/mL
MIC (Pseudomonas aeruginosa [9]): 1 µg/mL (≈ 3.02 µM)
MIC [10]: > 128 µg/mL
MIC [11]: 64 µg/mL (≈ 193 µM)
MIC [12]: 128 µg/mL (≈ 386 µM)
MIC [13]: 128 µg/mL (≈ 386 µM)
MIC (Enterococcus faecalis [14]): 64 µg/mL (≈ 193 µM)
MIC (Klebsiella pneumoniae [15]): 0.5 µg/mL (≈ 1.51 µM)
MIC (Enterococcus faecium [16]): 128 µg/mL (≈ 386 µM)
MIC (Enterococcus faecalis [17]): 1 µg/mL (≈ 3.02 µM)
MIC (Staphylococcus aureus [18]): 0.5 µg/mL (≈ 1.51 µM)
MIC (Pseudomonas aeruginosa [19]): 1 µg/mL (≈ 3.02 µM)
MIC (Klebsiella pneumoniae [20]): 16 µg/mL (≈ 48.3 µM)
MIC (Enterococcus faecium [21]): > 128 µg/mL
MIC [22]: 128 µg/mL (≈ 386 µM)
MIC (Staphylococcus aureus [23]): 32 µg/mL (≈ 96.6 µM)
MIC (Streptococcus pneumoniae): 2 µg/mL (≈ 6.04 µM)
MIC (Klebsiella pneumoniae [24]): 64 µg/mL (≈ 193 µM)
MIC (Klebsiella pneumoniae [25]): > 128 µg/mL

C[C@H]1COc2c(N3CCN(C)CC3)c(F)cc3c(=O)c(C(=O)O)cn1c23.C[C@H]1COc2c(N3CCN(C)CC3)c(F)cc3c(=O)c(C(=O)O)cn1c23.O [LEVOFLOXACIN]
MIC (Klebsiella pneumoniae [2]): 16 µg/mL
MIC (Pseudomonas aeruginosa [26]): 0.5 µg/mL
MIC (Staphylococcus aureus [3]): 64 µg/mL
MIC (Staphylococcus aureus [5]): 0.5 µg/mL
MIC (Klebsiella pneumoniae [6]): 16 µg/mL
MIC (Enterococcus faecium [7]): 32 µg/mL
MIC (Escherichia coli [8]): 0.125 µg/mL
MIC [10]: > 128 µg/mL
MIC [11]: 64 µg/mL
MIC [12]: 64 µg/mL
MIC [13]: 32 µg/mL
MIC (Enterococcus faecalis [14]): 128 µg/mL
MIC (Enterococcus faecium [16]): 64 µg/mL
MIC (Staphylococcus aureus [27]): 0.125 µg/mL
MIC (Enterococcus faecalis [17]): 1 µg/mL
MIC (Staphylococcus aureus [18]): 0.25 µg/mL
MIC (Klebsiella pneumoniae [20]): 8 µg/mL
MIC (Escherichia coli [28]): 4 µg/mL
MIC (Staphylococcus aureus [29]): 8 µg/mL
MIC (Escherichia coli [30]): 8 µg/mL
MIC (Escherichia coli [31]): 8 µg/mL
MIC (Enterococcus faecium [21]): 64 µg/mL
MIC [22]: 64 µg/mL
MIC (Staphylococcus aureus [23]): 8 µg/mL
MIC (Klebsiella pneumoniae [24]): 64 µg/mL
MIC (Klebsiella pneumoniae [25]): 32 µg/mL
MIC (Escherichia coli [32]): 8 µg/mL
